Laboratory results from ChEMBL document CHEMBL1649547, “Telavancin disrupts the functional integrity of the bacterial membrane through targeted interaction with the cell wall precursor lipid II” (Antimicrob Agents Chemother, 2009).
Values after ≈ are worked out from the molar mass of the structure shown. Active and inactive are the calls of the source. The rule behind the calls is not given here.

Key:
[1] = tested on: Staphylococcus aureus; assay: Antibacterial activity against daptomycin-nonsusceptible Staphylococcus aureus MED2034; type: functional
Outline: (§1)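 MIC determined with commercially manufactured dry-form panels; the organisms were grown in cation-adjusted Mueller-Hinton II broth.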

[2] = tested on: Staphylococcus aureus; assay: Antibacterial activity against Staphylococcus aureus; type: functional; outline: as §1
[3] = tested on: Staphylococcus aureus; assay: Antibacterial activity against Staphylococcus aureus grown in MHB medium assessed as induction of bacterial membrane depolarization at 2 to 32 ug/ml by flow cytometry; type: functional, organism-based
Outline: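 MHB-grown S. aureus either kept in MHB or washed and resuspended in cation-containing PBS, then equilibrated 10 min at 37°C before telavancin 2–32 µg/ml. Time course of depolarization measured by DiOC2(3) flow cytometry (final 30 µM, 5 min stain, red/green ratio). Three independent experiments.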

[4] = tested on: Staphylococcus aureus; assay: Antibacterial activity against Staphylococcus aureus assessed as induction of bacterial membrane depolarization by flow cytometry; type: functional, organism-based
Outline: (§2)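 S. aureus ATCC 29213 grown in MHB at 37°C to A625 = 0.3, diluted to 10^6 CFU/ml in MHB. Compound added to 5 ml aliquots, shaking water bath at 37°C, usually 90 min endpoint. Samples mixed 1:1 with DiOC2(3) (final 30 µM) and stained 5 min. Flow cytometry of 5,000 events, red/green ratio; depolarized gate set from CCCP. IC50 from four-parameter sigmoidal fit.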

[5] = tested on: Staphylococcus aureus; assay: Antibacterial activity against vancomycin-intermediate Staphylococcus aureus ATCC 700699; type: functional; outline: as §1
[6] = tested on: Staphylococcus aureus; assay: Antibacterial activity against Staphylococcus aureus assessed as induction of bacterial cell lysis at 8 to 32 ug/ml by turbidity assay; type: functional, organism-based
Outline: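 S. aureus ATCC 33591 was grown in cation-adjusted MHB to early exponential phase (A625 = 0.3). 5-ml aliquots received compound at the final concentration and were incubated in a shaking 37°C water bath. Lysis was followed by turbidity. Cells were also imaged by microscopy at 0, 2 and 6 h, scoring at least 30 cells per condition. Lysostaphin served as the lysis control. Means ± SD of three independent experiments.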

[7] = tested on: Staphylococcus aureus; assay: Antibacterial activity against Staphylococcus aureus assessed as induction of bacterial membrane depolarization at 8 ug/ml by flow cytometry; type: functional
Outline: (§3)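 Membrane potential was measured with DiOC2(3) flow cytometry. Early-exponential cultures (A625 = 0.3) in cation-adjusted MHB were diluted to 106 CFU/ml and dosed in 5-ml aliquots at 37°C with shaking. Samples were stained 5 min with 30 µM DiOC2(3) (final). 5,000 events per sample were collected. The red/green fluorescence ratio was gated against a CCCP-depolarized population. The endpoint was 90 min unless noted.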

[8] = tested on: Staphylococcus aureus; assay: Antibacterial activity against Staphylococcus aureus assessed as induction of bacterial membrane depolarization at 8 ug/ml by flow cytometry in presence of 0.05 mM D-Ala-D-Ala; type: functional
Outline: (§4)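 S. aureus at 10^6 CFU/ml in MHB at 37°C. dKAA tripeptide (0.05, 0.5 or 5 mM) added before telavancin (8 or 32 µg/ml), 60 min reading. DiOC2(3) staining (final 30 µM, 5 min), flow cytometry of 5,000 events, red/green fluorescence ratio; depolarized gate defined with CCCP-treated cells.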

[9] = tested on: Staphylococcus aureus; assay: Antibacterial activity against Staphylococcus aureus assessed as induction of bacterial membrane depolarization at 8 ug/ml by flow cytometry in presence of 0.5 mM D-Ala-D-Ala; type: functional; outline: as §4
[10] = tested on: Staphylococcus aureus; assay: Antibacterial activity against Staphylococcus aureus assessed as induction of bacterial membrane depolarization at 8 ug/ml by flow cytometry in presence of 5 mM D-Ala-D-Ala; type: functional; outline: as §4
[11] = tested on: Staphylococcus aureus; assay: Antibacterial activity against methicillin-resistant Staphylococcus aureus ATCC 33591; type: functional; outline: as §1
[12] = tested on: Staphylococcus aureus; assay: Antibacterial activity against vancomycin-intermediate Staphylococcus aureus ATCC 700699 assessed as induction of bacterial membrane depolarization at 32 ug/ml by flow cytometry; type: functional
Outline: (§5)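 Strains with resistance phenotypes tested in the DiOC2(3) flow-cytometric depolarization assay. Cells at 10^6 CFU/ml in MHB at 37°C, dye final 30 µM, 5 min stain, 5,000 events, red/green ratio. Percent depolarization followed over time.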

[13] = tested on: Staphylococcus aureus; assay: Antibacterial activity against heterogeneous vancomycin-intermediate Staphylococcus aureus ATCC 700698 assessed as induction of bacterial membrane depolarization at 32 ug/ml by flow cytometry; type: functional; outline: as §5
[14] = tested on: Staphylococcus aureus; assay: Antibacterial activity against daptomycin-nonsusceptible Staphylococcus aureus MED2034 assessed as induction of bacterial membrane depolarization at 32 ug/ml by flow cytometry; type: functional; outline: as §3
[15] = tested on: Staphylococcus aureus; assay: Antibacterial activity against heterogeneous vancomycin-intermediate Staphylococcus aureus ATCC 700698; type: functional
[16] = tested on: Staphylococcus aureus; assay: Antibacterial activity against Staphylococcus aureus in presence of 0.05 mM D-Ala-D-Ala; type: functional
[17] = tested on: Staphylococcus aureus; assay: Antibacterial activity against Staphylococcus aureus in presence of 0.5 mM D-Ala-D-Ala; type: functional
[18] = tested on: Staphylococcus aureus; assay: Antibacterial activity against Staphylococcus aureus in presence of 5 mM D-Ala-D-Ala; type: functional
[19] = tested on: Staphylococcus aureus; assay: Antibacterial activity against Staphylococcus aureus assessed as induction of bacterial membrane depolarization at 32 ug/ml by flow cytometry; type: functional; outline: as §2
[20] = tested on: Staphylococcus aureus; assay: Antibacterial activity against Staphylococcus aureus assessed as induction of bacterial membrane depolarization at 32 ug/ml by flow cytometry in presence of 0.05 mM D-Ala-D-Ala; type: functional; outline: as §4
[21] = tested on: Staphylococcus aureus; assay: Antibacterial activity against Staphylococcus aureus assessed as induction of bacterial membrane depolarization at 32 ug/ml by flow cytometry in presence of 0.5 mM D-Ala-D-Ala; type: functional; outline: as §4
[22] = tested on: Staphylococcus aureus; assay: Antibacterial activity against Staphylococcus aureus assessed as induction of bacterial membrane depolarization at 32 ug/ml by flow cytometry in presence of 5 mM D-Ala-D-Ala; type: functional; outline: as §4
[23] = tested on: Staphylococcus aureus; assay: Inhibition of bacterial cell wall precursor lipid 2 synthesis in Staphylococcus aureus assessed as induction of membrane depolarization at 32 ug/ml by flow cytometry in presence of fosfomycin; type: functional; set-up: scale not given: the % may be the effect or the level left
Outline: (§6)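 Cells then exposed to telavancin 32 µg/ml for 15 min (nisin 2 µg/ml, 5 min). DiOC2(3) flow cytometry. Percent depolarization expressed relative to samples without pretreatment.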

[24] = tested on: Staphylococcus aureus; assay: Inhibition of bacterial cell wall precursor lipid 2 synthesis in Staphylococcus aureus assessed as induction of membrane depolarization at 32 ug/ml by flow cytometry in presence of D-cycloserine; type: functional; set-up: scale not given: the % may be the effect or the level left; outline: as §6
[25] = tested on: Staphylococcus aureus; assay: Inhibition of bacterial cell wall precursor lipid 2 synthesis in Staphylococcus aureus assessed as induction of membrane depolarization at 32 ug/ml by flow cytometry in presence of bacitracin; type: functional; set-up: scale not given: the % may be the effect or the level left; outline: as §6
[26] = tested on: Cell membrane; assay: Binding affinity to cell membrane of Staphylococcus aureus grown in MHB medium at 8 ug/ml by scintillation counting relative to control
Outline: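 S. aureus at 10^8 CFU/ml in MHB or PBS at 37°C, exposed to [14C]telavancin 8 µg/ml over 2 h. At each time point, cells collected on 0.2-µm filter plate, dried overnight at 37°C, and scintillation counted. Three independent experiments.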

[27] = tested on: Staphylococcus aureus; assay: Antibacterial activity against Staphylococcus aureus assessed as induction of bacterial cell lysis at 8 to 32 ug/ml by spectrophotometry; type: functional, organism-based
Outline: (§7)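 S. aureus ATCC 33591 grown in MHB to early exponential phase (A625 = 0.3). 5 ml aliquots treated at final concentration, shaking water bath at 37°C. Turbidity read by spectrophotometer. Lysis also scored by microscopy: intact cells dark, lysed cells transparent; imaged at 0, 2 and 6 h, at least 30 cells per condition. Lysostaphin as lysis control. Three independent experiments.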

[28] = tested on: Staphylococcus aureus; assay: Antibacterial activity against Staphylococcus aureus assessed as bacterial count at 8 to 32 ug/ml by turbidity assay; type: functional; outline: as §7
[29] = tested on: Staphylococcus aureus; assay: Antibacterial activity against Staphylococcus aureus assessed as change in cellular membrane integrity at 8 to 32 ug/ml up to 6 hrs by spectrophotometry; type: functional, organism-based; outline: as §7

With `CCCCCCCCCC(=O)N[C@@H](Cc1c[nH]c2ccccc12)C(=O)N[C@H](CC(N)=O)C(=O)N[C@@H](CC(=O)O)C(=O)N[C@@H]1C(=O)NCC(=O)N[C@@H](CCCN)C(=O)N[C@@H](CC(=O)O)C(=O)N[C@H](C)C(=O)N[C@@H](CC(=O)O)C(=O)NCC(=O)N[C@H](CO)C(=O)N[C@@H]([C@H](C)CC(=O)O)C(=O)N[C@@H](CC(=O)c2ccccc2N)C(=O)O[C@@H]1C` as the compound, how does the MIC [1] read?
Its MIC is 4 µg/mL (≈ 2.47 µM).

Which results are given for `CCCCCCCCCCO` [DECANOL]?
MIC [2]: 128 µg/mL (≈ 809 µM); Activity [3]: Active

With `CN[C@H](CC(C)C)C(=O)N[C@H]1C(=O)N[C@@H](CC(N)=O)C(=O)N[C@H]2C(=O)N[C@H]3C(=O)N[C@H](C(=O)N[C@H](C(=O)O)c4cc(O)cc(O)c4-c4cc3ccc4O)[C@H](O)c3ccc(c(Cl)c3)Oc3cc2cc(c3O[C@@H]2O[C@H](CO)[C@@H](O)[C@H](O)[C@H]2O[C@H]2C[C@](C)(N)[C@H](O)[C@H](C)O2)Oc2ccc(cc2Cl)[C@H]1O` [VANCOMYCIN] as the compound, how does the IC50 [4] read?
The IC50 was greater than 96 µg/mL.

And the MIC [5]?
Its MIC is 8 µg/mL (≈ 5.52 µM).

What about the Activity [6] of the same compound?
The Activity was “inactive”.

For `CCCCCCCCCCNCCN[C@@]1(C)C[C@H](O[C@H]2[C@H](Oc3c4cc5cc3Oc3ccc(cc3Cl)[C@H](O)[C@@H](NC(=O)O)C(=O)N[C@@H](CC(N)=O)C(=O)N[C@H]5C(=O)N[C@H]3C(=O)N[C@H](C(=O)N[C@H](C(=O)O)c5cc(O)c(CNCP(=O)(O)O)c(O)c5-c5cc3ccc5O)[C@H](O)c3ccc(c(Cl)c3)O4)O[C@H](CO)[C@@H](O)[C@@H]2O)O[C@@H](C)[C@H]1O`, which Activity [7] is on record?
Its Activity is 35%.

And the MIC [2]?
Its MIC is 8 µg/mL (≈ 4.78 µM).

Which Activity [8] does the source give for `CCCCCCCCCCNCCN[C@@]1(C)C[C@H](O[C@H]2[C@H](Oc3c4cc5cc3Oc3ccc(cc3Cl)[C@@H](O)[C@@H](NC(=O)[C@@H](CC(C)C)NC)C(=O)N[C@@H](CC(N)=O)C(=O)N[C@H]5C(=O)N[C@H]3C(=O)N[C@H](C(=O)N[C@H](C(=O)O)c5cc(O)c(CNCP(=O)(O)O)c(O)c5-c5cc3ccc5O)[C@H](O)c3ccc(c(Cl)c3)O4)O[C@H](CO)[C@@H](O)[C@@H]2O)O[C@@H](C)[C@H]1O` [TELAVANCIN] here?
The Activity was 33%.

And the Activity [9]?
Its Activity is 17%.

And the Activity [10]?
The Activity was 7%.

And the MIC [11]?
Its MIC is no more than 0.5 µg/mL.

And the Activity [7]?
The Activity was 49%.

And the MIC [2]?
The MIC was 0.25 µg/mL (≈ 0.142 µM).

And the Activity [4]?
The Activity was “Dose-dependent effect”.

And the IC50 [4]?
Its IC50 is 3.6 µg/mL (≈ 2.05 µM).

What about the Activity [12] of the same compound?
Its Activity is 61%.

What about the Activity [13] of the same compound?
Its Activity is 78%.

What about the Activity [14] of the same compound?
The Activity was 77%.

And the MIC [5]?
The MIC was 0.5 µg/mL (≈ 0.285 µM).

And the MIC [15]?
The MIC was no more than 0.5 µg/mL.

And the MIC [1]?
The MIC was no more than 0.5 µg/mL.

What about the MIC [16] of the same compound?
Its MIC is 0.5 µg/mL.

What about the MIC [17] of the same compound?
Its MIC is 1 µg/mL.

What about the MIC [18] of the same compound?
Its MIC is 4 µg/mL.

What about the Activity [19] of the same compound?
Its Activity is 94%.

What about the Activity [20] of the same compound?
The Activity was 68%.

What about the Activity [21] of the same compound?
Its Activity is 19%.

And the Activity [22]?
The Activity was 14%.

And the Activity [23]?
The Activity was 29%.

What about the Activity [24] of the same compound?
Its Activity is 38%.

What about the Activity [25] of the same compound?
Its Activity is 27%.

What about the Activity [3] of the same compound?
Its Activity is “Active”.

And the fold change (FC) [26]?
The fold change (FC) was 2.8.

What about the Activity [27] of the same compound?
The Activity was “inactive”.

What about the log10CFU/ml [28] of the same compound?
Its log10CFU/ml is 3.

And the Activity [29]?
Its Activity is “inactive”.
